# CHO parental Ca: counter-screen: ATP calcium response change in parental CHO cells. parental CHO-K1, ATP-induced calcium, Fluo-8 fluorescence. inhibition, % at 5.6 µM. actives 0.63% (n = 330,000). AID 463079;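 active means inhibition above that plate's mean sample inhibition plus 3 SD, cut at about 26% in these data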;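 further: 0% = ATP-challenged DMSO wells and 100% = DMSO wells without ATP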
#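 Assay system: parental CHO cells; Read-out basis: percent inhibition of ATP-evoked calcium rise, normalized to controls; Benchmarks: ATP and no-ATP DMSO wells; Compound dosing: single nominal dose of 5.6 µM per compound; Signal: Fluo-8 calcium dye fluorescence; Also added: ATP as calcium-mobilizing challenge; Repeats: singlicate.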
# OX1R antag-1: blocks the human orexin 1 receptor; O43613; OX1R-expressing cells, FRET antagonist read-out; inhibition, % at 6.6 µM; actives 1.8% (n = 330,000); AID 485270; in the data active means inhibition mostly above about 38%, no sharp cut-off; inactive means mostly below about 40%;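 further: 0% = agonist challenge alone and 100% = reference antagonist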
# Target sequence (O43613 whole entry, looked up): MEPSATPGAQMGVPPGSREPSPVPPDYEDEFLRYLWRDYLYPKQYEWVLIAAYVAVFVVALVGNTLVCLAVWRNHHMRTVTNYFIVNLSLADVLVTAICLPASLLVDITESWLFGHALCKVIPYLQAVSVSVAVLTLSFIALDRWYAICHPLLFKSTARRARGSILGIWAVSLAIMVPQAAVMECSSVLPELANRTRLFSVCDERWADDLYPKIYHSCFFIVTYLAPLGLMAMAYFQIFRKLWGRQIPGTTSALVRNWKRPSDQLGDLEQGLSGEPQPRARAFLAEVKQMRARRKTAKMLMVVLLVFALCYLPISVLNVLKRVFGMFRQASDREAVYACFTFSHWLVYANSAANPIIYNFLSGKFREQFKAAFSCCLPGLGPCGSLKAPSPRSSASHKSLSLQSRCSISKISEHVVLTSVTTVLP
# GPR7 antagonist: antagonists of human GPR7 (neuropeptides B/W receptor 1); actives 1.1% (n = 290,000); inhibition, % at 4.4 µM; GPR7-expressing cells, fluorescence antagonist assay; AID 1861; in the data active means inhibition above about 16%, passing the limit was not always enough;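 further: cells stimulated with the agonist NPW; 0% = agonist with vehicle and 100% = vehicle without agonist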
# MPTP block: permeability transition pore inhibition; actives 1.4% (n = 360,000); inhibition, % at 10 µM; isolated mouse mitochondria, Ca2+ swelling absorbance, 30 min;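 active means inhibition of 50% or more, scaled per plate between neutral and stimulator controls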;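 further: 0% = DMSO wells given calcium and 100% = 1 mM EGTA wells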
# OX1R antag-2: antagonists of human orexin 1 receptor. inhibition, % at 5 µM. CHO/OX1R cells, Fluo-8 calcium fluorescence, orexin A. actives 0.43% (n = 330,000). O43613;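 active means inhibition above its plate's threshold, mean inhibition of all tested compounds on the plate plus 3 SD, cut at about 37% in these data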;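 further: 0% = orexin A challenge wells and 100% = SB-334867-A antagonist wells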
# MPTP counter: mitochondrial membrane potential, counter-screen; inhibition, % at 10 µM; actives 78% (n = 5,000); shares compounds with MPTP block; isolated mitochondria, Rhodamine 123 fluorescence; AID 624504; in the data active means inhibition above about 22%;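 further: 0% = DMSO vehicle and 100% = positive control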
# MPTP abs DR: dose response confirmation of mitochondrial permeability transition pore inhibitors | shares compounds with MPTP block | isolated mitochondria swelling, absorbance | IC50, µM | actives 58% (n = 780); in the data active means IC50 below about 20 µM
# MPTP cs DR: active in counter-screen for permeability transition pore inhibitors; IC50, µM; actives 49% (n = 780); shares compounds with MPTP block; isolated mitochondria counterscreen, fluorescence read-out; AID 651564; in the data active means IC50 below about 80 µM
# * hit, by the source's call; i = inactive; nt = not tested or not shown. Shown are actives, neighbours in structure and some others; about 3.8% of the full set was active somewhere.
SMILES,CHO parental Ca,OX1R antag-1,GPR7 antagonist,MPTP block,OX1R antag-2,MPTP counter,others
Cc1ccc(S(=O)(=O)N2CCOCC2)cc1NC(=O)Nc1ccc([N+](=O)[O-])cc1,-5.0,6.0,nt,99.5*,5.8,98.8*,
CCCc1nnc(NC(=O)CCC(=O)N2CCN(S(=O)(=O)c3ccc(C)cc3)CC2)s1,-11.7,17.0,0.5,1.6,-28.5,nt,
CN1CCN(C2Cc3ccccc3Sc3ccc(Cl)cc32)CC1 (configuration not stated),-11.4,4.2,nt,87.3*,-25.7,-7.0,MPTP abs DR=6.83*;MPTP cs DR=44.8*
O=[N+]([O-])c1ccc(O)c(/C=N\N=C2c3ccccc3-c3ccccc32)c1,-9.3,19.8,-7.0,104.5*,5.6,92.9*,
CCCCc1cc(=O)oc2cc(C)cc(O)c12,3.5,40.5,-14.3,85.8*,19.3,95.5*,
COc1cc2ccccc2cc1C(=O)N(CCN(C)C)c1nc2c(C)cccc2s1,-17.8,13.6,17.1,68.7*,-17.3,-8.0,MPTP abs DR=i;MPTP cs DR=>80
O=C(c1c(F)cccc1Cl)N(Cc1ccco1)C1CCS(=O)(=O)C1 (configuration not stated),nt,nt,nt,-0.6,nt,nt,
Cc1cc(Cl)c(S(=O)(=O)N2CCSCC2)cc1OCC(=O)NC1CCCCC1,9.2,-0.1,4.3,85.8*,-0.3,85.2*,
COc1ccc(C(=O)N/N=C(\C)c2ccc(NC(=O)Cc3ccccc3)cc2)c(OC)c1,-11.2,0.5,-22.1,2.2,-14.5,nt,
CN(C)CCCN1c2ccccc2Sc2ccc(C(F)(F)F)cc21,6.0,3.1,12.1,101.6*,-4.8,-21.4,
CC(=O)Nc1ccc(Nc2nc3ccccc3n3cnnc23)cc1,2.6,0.6,-12.4,0.4,-18.3,nt,
O=C(Nc1ccc([N+](=O)[O-])cc1)NN1CCCCCC1,nt,nt,nt,102.5*,nt,86.7*,
Cc1c(/C=N/NC(=O)c2ccccc2O)c2ccccn2c1C(=O)c1ccc(F)cc1,10.5,32.1,-8.2,98.0*,30.2,56.4*,
COCCNC(=S)N1CCC(C(=O)c2ccc3c(c2)OCCO3)CC1,-0.3,18.6,-11.1,-0.8,-8.6,nt,
COCCCNCCCCOc1ccc(Br)cc1C,-11.3,1.2,16.4,63.3*,-17.0,-13.2,MPTP abs DR=8.65*;MPTP cs DR=>80
CC(O)(c1cccc(F)c1)c1nc(-c2cccc3cccnc23)cs1 (configuration not stated),nt,nt,nt,0.7,nt,nt,
COc1ccc(N2C(=O)C(F)(F)C2c2ccc(C)cc2)cc1OC (configuration not stated),-10.5,16.4,-5.1,1.1,-33.7,nt,
CCS(=O)(=O)N1Cc2ccccc2CC1C(=O)Nc1cccc(S(=O)(=O)N(C)C)c1 (configuration not stated),-16.8,-8.0,-3.5,0.0,-18.7,nt,
Cc1ccc(NC(=O)CCCC2CCCCC2)c(O)c1,-10.8,44.2,-25.3,5.9,-20.9,nt,
C1=C(CCNc2ncnc3c2[nH]c2ccccc23)CCCC1,68.9*,45.6,41.4*,103.6*,16.3,82.9*,
CC(C)CC(=O)Nc1nnc(SCC(=O)NCC2CCCO2)s1 (configuration not stated),7.6,30.6,-5.7,-0.1,-4.5,nt,
CCN(CC)CCn1c(=N)n(CCOc2ccccc2)c2ccccc21,-3.7,11.0,16.3,77.5*,-25.5,2.1,MPTP abs DR=i;MPTP cs DR=33*
CC(Cc1cccs1)NC(=S)Nc1ccc(Cl)cc1 (configuration not stated),18.5,59.6*,-0.6,83.3*,0.8,94.9*,
Cc1cccc(C2(c3cccc(C)c3)CC2C(=O)Nc2ccc([N+](=O)[O-])cc2O)c1 (configuration not stated),-6.0,39.6,16.2,96.3*,5.5,67.6*,
N#CC(Cc1cccs1)c1nc2ccccc2[nH]1 (configuration not stated),nt,nt,nt,-0.4,nt,nt,
SMILES,CHO parental Ca,OX1R antag-1,GPR7 antagonist,MPTP block,OX1R antag-2,MPTP counter,others
CCCCNC(=O)c1ccc(N2CCOCC2)c(NS(=O)(=O)c2ccc(OC)cc2)c1,-9.9,10.2,-13.8,-2.1,-20.8,nt,
Cc1cccc(C(=O)Nc2cccc(C(=O)Nc3cc(C)ccn3)c2)c1,-23.4,31.4,-23.1,0.2,-33.0,nt,
Cn1c(SCC(=O)NCc2cccs2)nnc1-c1ccc(O)cc1,-5.0,15.6,0.3,0.2,-12.6,nt,
Cc1[nH]n(-c2ccccc2)c(=O)c1N=Nc1c(O)cc(S(=O)(=O)N(C)C)c2ccccc12,3.4,40.0,nt,81.2*,8.5,41.8*,
COc1ccc(-c2nc3cc(NC(=O)Cc4ccc(OC)c(OC)c4)ccc3o2)cc1,1.6,15.3,-8.8,96.2*,3.8,90.1*,
COc1ccc(NC(=O)Cn2c(C)cc(=O)c3cccc(OC)c32)cc1,2.4,19.3,nt,1.5,-8.8,nt,
N=c1c(-c2nc3ccccc3[nH]2)cc(C(=O)c2cccs2)nn1-c1ccccc1,-12.4,10.7,-0.4,90.8*,-19.2,38.5*,
CC(=O)Nc1ccc(S(C)(=O)=O)c(C)c1,-2.9,11.0,9.5,-0.5,-5.3,nt,
O=C(Oc1coc(CSc2nnc(NC(=O)C3CC3)s2)cc1=O)c1c(F)cccc1F,-17.7,16.9,-6.5,0.6,-17.3,nt,
CCc1ccc(CCOc2ccc(CC3SC(=O)NC3=O)cc2)nc1 (configuration not stated),-3.2,4.9,nt,0.5,2.6,nt,
O=C(NCc1cn(-c2ccccc2)nc1-c1ccccc1)c1ccc([N+](=O)[O-])cc1,-11.3,20.3,-11.4,53.4*,7.7,62.8*,
COC(=O)c1ccc(C2N=C(c3cccs3)CC(c3ccccc3O)N2)cc1 (configuration not stated),42.1*,72.2*,-1.9,51.8*,3.7,88.2*,
Cc1ccccc1NC(=S)N1CCCN(Cc2ccc(F)cc2)C1,-28.4,10.6,6.8,0.0,-27.8,nt,
CNCC(O)COc1cccc(OC)c1 (configuration not stated),-4.7,16.4,-1.5,6.5,-14.0,nt,
COc1cccc2c(=O)cc(C)n(CC(=O)Nc3ccc(Br)cc3)c12,-6.7,15.2,-9.0,69.9*,-12.2,33.5*,
O=C(c1ccccc1)N1CCN(c2ncnc3sc4c(c23)CCC4)CC1,27.3,37.2,1.9,52.8*,7.9,44.9*,
O=C(O)c1ccc(N2CC3CC(C2)c2cccc(=O)n2C3)c(NC(=S)Nc2ccc(Br)cc2)c1 (configuration not stated),-4.3,2.4,-10.6,89.2*,1.4,93.0*,
CCC(/C=C1\Oc2ccc(OC)cc2N1C)=C\c1sc2ccccc2[n+]1CCCS(=O)(=O)[O-],nt,nt,nt,13.5,nt,nt,
COc1ccc(C/C(O)=C(\C#N)c2nc3ccccc3s2)cc1,-5.8,22.2,-4.0,37.5,8.6,nt,
CC(Sc1ccc(Cl)cc1)C(=O)Nc1ccc(S(=O)(=O)N2CCOCC2)cc1 (configuration not stated),8.3,13.8,24.8,10.3,6.3,nt,
O=C(CCCc1ccccc1)NCCS(=O)(=O)N1CCN(c2ccccc2F)CC1,-16.2,19.6,nt,-1.6,-15.8,nt,
CC(=O)c1cccc(NC(=S)NCCCCc2ccccc2)c1,-8.1,1.4,-8.3,67.8*,-13.9,80.6*,
CN1CCN(C2Cc3cc(F)ccc3Sc3ccc(Cl)cc32)CC1 (configuration not stated),-16.1,4.4,nt,-5.0,-37.3,nt,
COc1ccc(Cl)cc1NC(=S)NCCC(c1ccccc1)c1ccccc1,-11.4,27.7,-4.4,66.9*,-0.3,91.3*,
CCCCCOC(=O)Cn1c(=O)oc2ccccc21,-1.2,19.4,-1.4,1.0,-12.8,nt,
CCCn1c(SCC(=O)Nc2nc3c(s2)CCCC3)nc2c1c(=O)n(C)c(=O)n2C,-5.5,3.5,-0.6,84.6*,-20.5,32.6*,

# Compound activity (PubChem)
